# Assay results: ChEMBL document CHEMBL1275432, “Daptomycin is effective in treatment of experimental endocarditis due to methicillin-resistant and glycopeptide-intermediate Staphylococcus aureus” (Antimicrob Agents Chemother, 2008)
# Activity calls are given as the source filed them.
# Key:
# Staphylococcus aureus [1] = test: Bactericidal activity against glycopeptide-intermediate Staphylococcus aureus ATCC 700788 at 0.5 to 4 times MIC by time-kill experiment; format: functional, organism-based
# Outline: (§1)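 Time-kill curves per CLSI, run in duplicate. Inoculum was 10^5 CFU/ml, with drug at 0.5–4× MIC. Viable counts were taken at 0, 4 and 24 h. Bactericidal was defined as a ≥3-log CFU reduction at 24 h versus the initial inoculum.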
# [2] = Plasma protein binding in New Zealand White rabbit plasma at 6 mg/kg, iv administered every 24 hrs; format: ADME, organism-based, Oryctolagus cuniculus; set-up: dose 6 mg/kg, route intravenous; conditions: read-out: PPB (converted)
# Staphylococcus aureus [3] = test: Antimicrobial activity against methicillin-resistant Staphylococcus aureus after 72 hrs by Etest; format: functional
# [4] = Plasma protein binding in human serum at 6 mg/kg, iv administered every 24 hrs; format: ADME, organism-based; set-up: dose 6 mg/kg, route intravenous; conditions: read-out: PPB (converted)
# Staphylococcus aureus [5] = test: Antimicrobial activity against glycopeptide-intermediate Staphylococcus aureus ATCC 700788 by microdilution method; format: functional
# Outline: (§2)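 Broth microdilution MIC and MBC per CLSI in cation-adjusted Mueller-Hinton broth. For daptomycin, the broth was adjusted to 50 µg/ml calcium. S. aureus ATCC 29213 was the control strain.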
# Staphylococcus aureus [6] = test: Antimicrobial activity against methicillin-resistant Staphylococcus aureus by Etest; format: functional
# Staphylococcus aureus [7] = test: Bactericidal activity against methicillin-resistant Staphylococcus aureus 277 at 0.5 to 4 times MIC by time-kill experiment; format: functional, organism-based; outline: as §1
# [8] = AUC in human serum at 6 mg/kg, iv administered every 24 hrs; format: ADME, organism-based; set-up: dose 6 mg/kg, route intravenous
# [9] = Terminal half-life in human serum at 6 mg/kg, iv administered every 24 hrs; format: ADME, organism-based; set-up: dose 6 mg/kg, route intravenous
# Staphylococcus aureus [10] = test: Antimicrobial activity against methicillin-resistant Staphylococcus aureus 277 by microdilution method; format: functional; outline: as §2
# [11] = Cmax in human serum at 6 mg/kg, iv administered every 24 hrs; format: ADME, organism-based; set-up: dose 6 mg/kg, route intravenous
# [12] = Terminal half-life in New Zealand White rabbit at 1 g, iv administered every 12 hrs; format: ADME, organism-based, Oryctolagus cuniculus; conditions: in vivo
# Outline: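 The vancomycin line simulated 1 g i.v. q 12 h (30 mg/kg/day in 2 doses). The daptomycin line simulated 6 mg/kg q 24 h. Parameters came from an open 2-compartment model. Daptomycin was measured by disk-plate bioassay with Micrococcus luteus ATCC 9341 (sensitivity 0.5 µg/ml). Vancomycin was measured by latex-boosted immunoturbidimetry (LOD 0.8 µg/ml).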
# [13] = Cmin in New Zealand White rabbit infected with methicillin-resistant Staphylococcus aureus after 24 hrs; format: ADME, organism-based, Oryctolagus cuniculus; conditions: in vivo, read-out: Cmin
# Outline: (§3)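 Trough serum concentrations were taken in rabbits with catheter-induced aortic valve endocarditis. Infection was 1 ml i.v. via the marginal ear vein: 7 × 10^5 CFU/ml for MRSA or 8 × 10^5 CFU/ml for GISA. Human-simulating pump infusion started 18 h after infection and ran 48 h. Daptomycin was assayed by M. luteus bioassay, vancomycin by immunoturbidimetry.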
# [14] = Terminal half-life in human serum at 1 g, iv administered every 12 hrs; format: ADME, organism-based
# [15] = Cmin in New Zealand White rabbit infected with glycopeptide-intermediate Staphylococcus aureus after 24 hrs; format: ADME, organism-based, Oryctolagus cuniculus; conditions: in vivo, read-out: Cmin; outline: as §3
# Staphylococcus aureus [16] = test: Bacteriostatic activity against methicillin-resistant Staphylococcus aureus 277 at 0.5 to 4 times MIC by time-kill experiment; format: functional, organism-based; outline: as §1
# Staphylococcus aureus [17] = test: Bacteriostatic activity against glycopeptide-intermediate Staphylococcus aureus ATCC 700788 at 0.5 to 4 times MIC by time-kill experiment; format: functional, organism-based; outline: as §1
# [18] = Plasma protein binding in New Zealand White rabbit plasma at 1 g, iv administered every 12 hrs; format: ADME, organism-based, Oryctolagus cuniculus; conditions: read-out: PPB (converted)
Compound,Activity (Staphylococcus aureus [1]),fraction unbound at 24 h [2],MIC (Staphylococcus aureus [3]) [µg/mL],fraction unbound at 24 h [4],MBC (Staphylococcus aureus [5]) [µg/mL],MIC (Staphylococcus aureus [5]) [µg/mL],MIC (Staphylococcus aureus [6]) [µg/mL],Activity (Staphylococcus aureus [7]),AUC at 24 h [8] [µg·h/mL],half-life [9] [h],MIC (Staphylococcus aureus [10]) [µg/mL],Cmax [11] [ng/mL],half-life [12] [h],concentration at 24 h [13] [ng/mL],half-life [14] [h],concentration at 24 h [15] [ng/mL],Activity (Staphylococcus aureus [16]),Activity (Staphylococcus aureus [17]),fraction unbound at 12 h [18]
CCCCCCCCCC(=O)N[C@@H](Cc1c[nH]c2ccccc12)C(=O)N[C@H](CC(N)=O)C(=O)N[C@@H](CC(=O)O)C(=O)N[C@@H]1C(=O)NCC(=O)N[C@@H](CCCN)C(=O)N[C@@H](CC(=O)O)C(=O)N[C@H](C)C(=O)N[C@@H](CC(=O)O)C(=O)NCC(=O)N[C@H](CO)C(=O)N[C@@H]([C@H](C)CC(=O)O)C(=O)N[C@@H](CC(=O)c2ccccc2N)C(=O)O[C@@H]1C,Active,0.1,0.5,0.08,1,0.5,0.12,Active,974,9.5,0.12,86000,,,,,,,
CN[C@H](CC(C)C)C(=O)N[C@H]1C(=O)N[C@@H](CC(N)=O)C(=O)N[C@H]2C(=O)N[C@H]3C(=O)N[C@H](C(=O)N[C@H](C(=O)O)c4cc(O)cc(O)c4-c4cc3ccc4O)[C@H](O)c3ccc(c(Cl)c3)Oc3cc2cc(c3O[C@@H]2O[C@H](CO)[C@@H](O)[C@H](O)[C@H]2O[C@H]2C[C@](C)(N)[C@H](O)[C@H](C)O2)Oc2ccc(cc2Cl)[C@H]1O [VANCOMYCIN],,,8,,,,,,,,,,1.3,20000,4.8,20000,Active,Active,0.35
GENTAMICIN,,,,,128,0.25,,,,,,,,,,,,,
